{
  "source": "ChEMBL document CHEMBL2440064",
  "about": "“Synthesis and biological evaluation of 2-amino-5-aryl-3-benzylthiopyridine scaffold based potent c-Met inhibitors” (Bioorg Med Chem, 2013)",
  "key": {"[1]": {"biological_target": "Tyrosine-protein kinase receptor TYRO3 (Homo sapiens, UniProt Q06418)", "test": "Inhibition of TYRO3 (unknown origin) using poly (Glu, Tyr) 4:1 as substrate after 60 mins by ELISA", "in_short": "(§1)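 ELISA on wells precoated with 20 µg/mL poly(Glu,Tyr)4:1. Purified kinase with 10 µmol/L ATP in 50 mM HEPES pH 7.4, 50 mM MgCl₂, 0.5 mM MnCl₂, 0.2 mM Na₃VO₄, 1 mM DTT; 1% DMSO vehicle. 60 min at 37°C. Phosphotyrosine detected with PY99 antibody, then HRP anti-mouse IgG and o-phenylenediamine/H₂O₂, A490. Inhibition = [1−(A490/A490 control)]×100%; IC50 from curves.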"}, "SK-OV-3": {"system": "SK-OV-3", "test": "Antiproliferative activity against human SKOV3 cells after 72 hrs", "conditions": "SK-OV-3, 72 h"}, "[2]": {"biological_target": "Tyrosine-protein kinase ABL1 (Homo sapiens, UniProt P00519)", "test": "Inhibition of Abl (unknown origin) using poly (Glu, Tyr) 4:1 as substrate after 60 mins by ELISA", "in_short": "as §1"}, "[3]": {"biological_target": "T1, TPR/MET fusion protein (Mus musculus) (UniProt P16056+F6ZDS4)", "T1 sequence (F6ZDS4 whole entry partner, the tested form may be a part)": "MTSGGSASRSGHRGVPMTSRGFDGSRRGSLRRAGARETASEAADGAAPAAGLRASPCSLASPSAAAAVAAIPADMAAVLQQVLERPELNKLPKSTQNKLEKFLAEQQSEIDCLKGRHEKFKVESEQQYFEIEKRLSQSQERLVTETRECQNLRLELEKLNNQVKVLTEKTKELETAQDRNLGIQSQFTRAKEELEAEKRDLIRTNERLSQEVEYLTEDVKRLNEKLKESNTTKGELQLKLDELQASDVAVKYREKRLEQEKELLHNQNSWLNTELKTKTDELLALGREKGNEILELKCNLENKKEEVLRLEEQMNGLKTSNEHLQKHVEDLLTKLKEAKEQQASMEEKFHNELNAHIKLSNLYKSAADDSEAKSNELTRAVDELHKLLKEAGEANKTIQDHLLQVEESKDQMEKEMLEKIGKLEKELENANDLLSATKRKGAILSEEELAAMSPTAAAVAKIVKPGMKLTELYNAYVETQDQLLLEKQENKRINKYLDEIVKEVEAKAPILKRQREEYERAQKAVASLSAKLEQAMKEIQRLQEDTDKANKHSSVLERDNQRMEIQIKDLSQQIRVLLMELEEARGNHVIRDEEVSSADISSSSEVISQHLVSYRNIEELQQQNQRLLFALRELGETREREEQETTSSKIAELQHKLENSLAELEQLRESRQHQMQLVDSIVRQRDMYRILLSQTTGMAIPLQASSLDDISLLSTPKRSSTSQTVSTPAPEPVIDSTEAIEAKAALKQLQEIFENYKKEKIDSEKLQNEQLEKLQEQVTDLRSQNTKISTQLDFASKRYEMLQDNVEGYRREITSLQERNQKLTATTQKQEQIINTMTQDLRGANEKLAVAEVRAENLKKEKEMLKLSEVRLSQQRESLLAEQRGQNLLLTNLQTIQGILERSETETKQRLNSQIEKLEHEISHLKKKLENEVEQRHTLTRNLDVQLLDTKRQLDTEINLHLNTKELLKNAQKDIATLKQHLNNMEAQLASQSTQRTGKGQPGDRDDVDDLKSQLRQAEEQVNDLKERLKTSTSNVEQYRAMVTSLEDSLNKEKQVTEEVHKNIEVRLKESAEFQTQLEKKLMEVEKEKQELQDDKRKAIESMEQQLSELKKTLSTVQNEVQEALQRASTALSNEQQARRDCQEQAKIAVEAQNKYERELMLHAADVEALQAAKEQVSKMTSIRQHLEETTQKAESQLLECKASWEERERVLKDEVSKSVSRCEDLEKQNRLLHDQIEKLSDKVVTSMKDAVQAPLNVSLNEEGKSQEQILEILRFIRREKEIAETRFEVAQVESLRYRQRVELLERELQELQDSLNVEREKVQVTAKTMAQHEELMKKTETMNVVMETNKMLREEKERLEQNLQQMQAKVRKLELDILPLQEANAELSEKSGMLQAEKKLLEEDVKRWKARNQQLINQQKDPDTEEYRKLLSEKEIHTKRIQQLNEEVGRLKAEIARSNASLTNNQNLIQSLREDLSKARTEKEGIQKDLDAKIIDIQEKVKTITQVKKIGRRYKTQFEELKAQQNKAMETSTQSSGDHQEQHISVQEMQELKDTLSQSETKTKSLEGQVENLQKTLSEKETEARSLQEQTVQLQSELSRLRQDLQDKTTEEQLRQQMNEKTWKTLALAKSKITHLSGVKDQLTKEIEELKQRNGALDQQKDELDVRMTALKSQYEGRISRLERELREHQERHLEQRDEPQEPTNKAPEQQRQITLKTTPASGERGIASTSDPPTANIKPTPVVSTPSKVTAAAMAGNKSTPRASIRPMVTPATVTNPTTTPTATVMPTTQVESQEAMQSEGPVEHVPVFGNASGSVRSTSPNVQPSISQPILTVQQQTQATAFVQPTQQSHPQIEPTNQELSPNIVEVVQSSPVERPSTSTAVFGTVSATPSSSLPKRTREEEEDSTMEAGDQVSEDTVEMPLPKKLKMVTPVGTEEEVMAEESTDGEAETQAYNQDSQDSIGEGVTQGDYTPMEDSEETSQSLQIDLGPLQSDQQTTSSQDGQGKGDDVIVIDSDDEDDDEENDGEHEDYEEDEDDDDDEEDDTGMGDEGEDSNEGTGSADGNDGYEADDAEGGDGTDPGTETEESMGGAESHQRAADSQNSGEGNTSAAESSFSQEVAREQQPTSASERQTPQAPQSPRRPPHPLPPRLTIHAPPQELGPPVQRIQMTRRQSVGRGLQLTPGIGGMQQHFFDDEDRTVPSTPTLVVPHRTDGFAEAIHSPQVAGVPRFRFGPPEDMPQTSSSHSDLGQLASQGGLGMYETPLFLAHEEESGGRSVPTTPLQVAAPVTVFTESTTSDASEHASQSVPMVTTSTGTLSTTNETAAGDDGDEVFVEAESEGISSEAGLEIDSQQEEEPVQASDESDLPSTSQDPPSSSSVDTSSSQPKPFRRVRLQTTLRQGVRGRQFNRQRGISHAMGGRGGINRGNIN", "T1 sequence (P16056 25-1379 limits assumed)": "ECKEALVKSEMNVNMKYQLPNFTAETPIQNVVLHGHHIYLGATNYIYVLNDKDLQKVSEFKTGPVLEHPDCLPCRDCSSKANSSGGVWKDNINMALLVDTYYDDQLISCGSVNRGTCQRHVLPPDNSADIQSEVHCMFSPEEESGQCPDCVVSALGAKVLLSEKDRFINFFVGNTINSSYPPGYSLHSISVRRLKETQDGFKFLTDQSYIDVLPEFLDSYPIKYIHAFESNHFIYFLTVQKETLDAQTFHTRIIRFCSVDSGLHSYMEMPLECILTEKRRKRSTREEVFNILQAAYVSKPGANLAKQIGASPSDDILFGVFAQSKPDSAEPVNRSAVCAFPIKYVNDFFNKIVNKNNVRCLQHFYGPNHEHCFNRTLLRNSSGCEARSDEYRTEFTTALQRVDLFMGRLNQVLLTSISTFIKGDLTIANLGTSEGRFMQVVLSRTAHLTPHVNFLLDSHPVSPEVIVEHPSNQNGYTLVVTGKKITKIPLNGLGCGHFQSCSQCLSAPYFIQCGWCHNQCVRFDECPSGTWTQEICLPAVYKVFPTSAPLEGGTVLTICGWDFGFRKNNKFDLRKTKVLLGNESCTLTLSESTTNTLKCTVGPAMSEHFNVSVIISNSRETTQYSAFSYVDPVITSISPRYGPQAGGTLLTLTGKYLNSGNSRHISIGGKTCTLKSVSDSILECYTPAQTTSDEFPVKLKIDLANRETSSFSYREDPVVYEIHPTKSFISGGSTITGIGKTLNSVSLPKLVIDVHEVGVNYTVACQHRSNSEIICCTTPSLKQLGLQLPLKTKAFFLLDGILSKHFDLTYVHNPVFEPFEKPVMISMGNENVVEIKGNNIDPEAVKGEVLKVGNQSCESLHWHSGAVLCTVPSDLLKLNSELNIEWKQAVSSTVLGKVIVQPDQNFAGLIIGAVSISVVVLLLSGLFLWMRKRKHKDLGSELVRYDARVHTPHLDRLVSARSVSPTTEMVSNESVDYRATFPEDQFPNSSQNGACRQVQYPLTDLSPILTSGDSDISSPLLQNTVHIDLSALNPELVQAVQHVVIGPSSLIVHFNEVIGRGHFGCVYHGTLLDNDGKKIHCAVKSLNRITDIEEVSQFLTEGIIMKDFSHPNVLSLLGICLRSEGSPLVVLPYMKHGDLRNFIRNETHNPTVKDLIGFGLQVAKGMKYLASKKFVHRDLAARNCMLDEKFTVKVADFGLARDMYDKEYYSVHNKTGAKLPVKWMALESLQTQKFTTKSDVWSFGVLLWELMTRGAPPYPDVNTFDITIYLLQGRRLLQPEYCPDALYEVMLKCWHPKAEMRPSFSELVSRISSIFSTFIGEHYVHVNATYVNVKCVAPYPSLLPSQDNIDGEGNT", "test": "Inhibition of TPR/Met in mouse BAF3 cells assessed as inhibition of p44/42 phosphorylation at 0.08 to 10 uM after 2 hrs by Western blotting analysis", "type": "cell-based", "in_short": "(§2)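 Cells grown to exponential phase, treated with compound 2 h at 37°C, lysed in 1× SDS sample buffer, resolved on 10% SDS-PAGE and transferred to nitrocellulose for immunoblotting.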"}, "[4]": {"biological_target": "T2, Hepatocyte growth factor receptor (Homo sapiens, UniProt P08581)", "T2 sequence (P08581 whole entry)": "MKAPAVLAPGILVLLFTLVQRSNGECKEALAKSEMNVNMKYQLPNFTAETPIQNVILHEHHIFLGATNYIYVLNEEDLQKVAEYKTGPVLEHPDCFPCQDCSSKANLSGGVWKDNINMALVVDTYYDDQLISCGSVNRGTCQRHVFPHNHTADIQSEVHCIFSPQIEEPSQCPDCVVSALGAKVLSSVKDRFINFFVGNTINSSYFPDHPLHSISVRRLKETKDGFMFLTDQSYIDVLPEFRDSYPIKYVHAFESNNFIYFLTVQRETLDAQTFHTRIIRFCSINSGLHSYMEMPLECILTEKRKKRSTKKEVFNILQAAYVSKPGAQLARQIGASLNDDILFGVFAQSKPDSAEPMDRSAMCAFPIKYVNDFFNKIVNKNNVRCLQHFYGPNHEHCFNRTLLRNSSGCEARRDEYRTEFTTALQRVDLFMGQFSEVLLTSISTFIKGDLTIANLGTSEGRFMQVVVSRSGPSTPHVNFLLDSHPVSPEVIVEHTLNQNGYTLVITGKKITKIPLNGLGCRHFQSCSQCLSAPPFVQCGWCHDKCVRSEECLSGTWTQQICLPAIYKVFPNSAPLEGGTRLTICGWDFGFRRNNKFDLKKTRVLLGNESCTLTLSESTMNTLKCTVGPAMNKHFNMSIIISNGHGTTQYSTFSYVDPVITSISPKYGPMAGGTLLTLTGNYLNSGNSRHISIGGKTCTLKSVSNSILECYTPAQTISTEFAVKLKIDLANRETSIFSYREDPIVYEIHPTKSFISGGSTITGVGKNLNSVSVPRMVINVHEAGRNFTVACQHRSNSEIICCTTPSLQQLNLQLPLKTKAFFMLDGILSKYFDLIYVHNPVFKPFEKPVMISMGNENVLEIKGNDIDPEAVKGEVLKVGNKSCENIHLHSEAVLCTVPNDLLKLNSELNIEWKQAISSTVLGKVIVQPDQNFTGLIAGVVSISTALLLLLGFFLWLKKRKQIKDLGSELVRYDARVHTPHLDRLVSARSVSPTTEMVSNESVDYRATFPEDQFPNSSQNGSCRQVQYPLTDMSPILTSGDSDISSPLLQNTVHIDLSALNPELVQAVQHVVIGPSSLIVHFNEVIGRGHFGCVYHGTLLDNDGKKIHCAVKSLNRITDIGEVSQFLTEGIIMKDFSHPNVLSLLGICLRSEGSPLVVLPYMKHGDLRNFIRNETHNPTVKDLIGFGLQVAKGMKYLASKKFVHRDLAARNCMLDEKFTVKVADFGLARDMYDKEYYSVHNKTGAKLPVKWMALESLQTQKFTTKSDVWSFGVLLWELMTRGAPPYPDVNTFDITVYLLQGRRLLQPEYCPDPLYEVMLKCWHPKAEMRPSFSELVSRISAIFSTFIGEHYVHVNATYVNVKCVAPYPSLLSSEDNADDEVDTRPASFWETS", "test": "Inhibition of c-Met in gefitinib-resistant human HCC827 cells assessed as inhibition of p44/42 phosphorylation at 0.5 uM after 2 hrs by Western blotting analysis in presence of gefitinib", "type": "cell-based", "in_short": "as §2"}, "[5]": {"test": "Clearance in rat at 2 mg/kg, iv and 10 mg/kg, po", "type": "ADME, organism-based", "conditions": "in vivo", "in_short": "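Rat pharmacokinetics after a single intravenous dose (2 mg/kg) and a single oral dose (10 mg/kg).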"}, "[6]": {"test": "Antiproliferative activity against human EBC1 cells after 72 hrs", "conditions": "EBC-1, 72 h"}, "[7]": {"biological_target": "T1, TPR/MET fusion protein (Mus musculus)", "test": "Inhibition of TPR/Met phosphorylation in mouse BAF3 cells after 2 hrs by Western blotting analysis", "type": "cell-based", "in_short": "as §2"}, "MKN-45": {"system": "MKN-45", "test": "Antiproliferative activity against human MKN45 cells after 72 hrs", "conditions": "MKN-45, 72 h"}, "[8]": {"biological_target": "Fibroblast growth factor receptor 1 (Homo sapiens, UniProt P11362)", "test": "Inhibition of FGFR1 (unknown origin) using poly (Glu, Tyr) 4:1 as substrate after 60 mins by ELISA", "in_short": "as §1"}, "[9]": {"biological_target": "T2, Hepatocyte growth factor receptor", "test": "Inhibition of c-Met phosphorylation in human MKN45 cells after 2 hrs by Western blotting analysis", "type": "cell-based", "conditions": "MKN-45", "in_short": "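Cells grown under regular conditions to exponential phase, exposed to compound at indicated concentrations for 2 h at 37°C, lysed in 1× SDS sample buffer. Lysates resolved on 10% SDS-PAGE and transferred to nitrocellulose for immunoblotting.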"}, "[10]": {"biological_target": "Platelet-derived growth factor receptor alpha (Homo sapiens, UniProt P16234)", "test": "Inhibition of PDGFRalpha (unknown origin) using poly (Glu, Tyr) 4:1 as substrate after 60 mins by ELISA", "in_short": "as §1"}, "[11]": {"biological_target": "Mast/stem cell growth factor receptor Kit (Homo sapiens, UniProt P10721)", "test": "Inhibition of c-kit (unknown origin) using poly (Glu, Tyr) 4:1 as substrate after 60 mins by ELISA", "in_short": "(§3)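 Purified kinase incubated with 10 µmol/L ATP in wells pre-coated with 20 µg/mL poly(Glu,Tyr)4:1. Reaction ran 60 min at 37°C. Phosphotyrosine detected with PY99 antibody, then HRP anti-mouse IgG and o-phenylenediamine/H₂O₂, read at 490 nm. IC50 taken from inhibition curves.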"}, "MCF7": {"system": "MCF7", "test": "Antiproliferative activity against human MCF7 cells after 72 hrs", "conditions": "MCF7, 72 h"}, "[12]": {"test": "Volume of distribution in rat at 2 mg/kg, iv and 10 mg/kg, po", "type": "ADME, organism-based", "conditions": "in vivo", "in_short": "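Rats given a single iv dose (2 mg/kg) or a single po dose (10 mg/kg).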"}, "Ephrin type-B receptor 2": {"biological_target": "Ephrin type-B receptor 2 (Homo sapiens, UniProt P29323)", "test": "Inhibition of EPHB2 (unknown origin) using poly (Glu, Tyr) 4:1 as substrate after 60 mins by ELISA", "in_short": "as §1"}, "[13]": {"biological_target": "T2, Hepatocyte growth factor receptor", "test": "Inhibition of c-Met phosphorylation in gefitinib-resistant human HCC827 cells at 0.5 uM after 2 hrs by Western blotting analysis", "type": "cell-based", "in_short": "as §2"}, "[14]": {"biological_target": "Epidermal growth factor receptor (Homo sapiens, UniProt P00533)", "test": "Inhibition of EGFR (unknown origin) using poly (Glu, Tyr) 4:1 as substrate after 60 mins by ELISA", "in_short": "as §1"}, "[15]": {"biological_target": "Hepatocyte growth factor receptor (Canis lupus familiaris) (UniProt Q75ZY9)", "test": "Inhibition of c-Met in MDCK cells assessed as HGF-induced cell scattering at 3 uM after 24 hrs by microscopic analysis", "type": "cell-based", "in_short": "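MDCK cells plated at 1,500/well in 96-well plates and allowed to form clusters over 24 h. Then 24 h with compound plus 50 ng/mL recombinant human HGF in FBS-free medium. Fixed in 4% paraformaldehyde 15 min at room temperature, stained with 0.2% crystal violet and imaged by microscopy.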"}, "Ephrin type-A receptor 2": {"biological_target": "Ephrin type-A receptor 2 (Homo sapiens, UniProt P29317)", "test": "Inhibition of EPHA2 (unknown origin) using poly (Glu, Tyr) 4:1 as substrate after 60 mins by ELISA", "in_short": "as §1"}, "[16]": {"biological_target": "Vascular endothelial growth factor receptor 1 (Homo sapiens, UniProt P17948)", "test": "Inhibition of FLT1 (unknown origin) using poly (Glu, Tyr) 4:1 as substrate after 60 mins by ELISA", "in_short": "as §1"}, "MDA-MB-231": {"system": "MDA-MB-231", "test": "Antiproliferative activity against human MDA-MB-231 cells after 72 hrs", "conditions": "MDA-MB-231, 72 h"}, "BaF3": {"system": "BaF3", "test": "Antiproliferative activity against mouse BAF3 cells expressing TPR/Met fusion protein after 72 hrs", "type": "functional, cell-based", "conditions": "BaF3, 72 h", "in_short": "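Cells seeded in 96-well plates, exposed next day to a range of compound concentrations and cultured 72 h; proliferation read by sulforhodamine B or CCK-8. IC50 as mean ± SD (μM) from three separate experiments.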"}, "[17]": {"biological_target": "Proto-oncogene tyrosine-protein kinase receptor Ret (Homo sapiens, UniProt P07949)", "test": "Inhibition of RET (unknown origin) using poly (Glu, Tyr) 4:1 as substrate after 60 mins by ELISA", "in_short": "as §1"}, "[18]": {"biological_target": "T2, Hepatocyte growth factor receptor", "test": "Inhibition of c-Met in human SNU5 cells assessed as inhibition of p44/42 phosphorylation at 0.16 to 20 uM after 2 hrs by Western blotting analysis", "type": "cell-based", "conditions": "SNU-5", "in_short": "as §2"}, "[19]": {"biological_target": "Hepatocyte growth factor receptor (Canis lupus familiaris) (UniProt Q75ZY9)", "test": "Inhibition of c-Met in MDCK cells assessed as HGF-induced cell motility at 0.3 to 3 uM after 1 to 10 hrs by wound-healing assay", "type": "cell-based", "in_short": "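MDCK monolayers in 12-well plates, pre-incubated 30 min serum-free. Scratch wound made with micropipette and washed, then compound added with or without 50 ng/mL recombinant human HGF at 37°C. Phase-contrast images at 0 and 10 h.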"}, "[20]": {"biological_target": "Proto-oncogene tyrosine-protein kinase Src (Homo sapiens, UniProt P12931)", "test": "Inhibition of c-Src (unknown origin) using poly (Glu, Tyr) 4:1 as substrate after 60 mins by ELISA", "in_short": "as §3"}},
  "note": "Active and inactive are the calls of the source. No cut-off for these calls is given here.",
  "data": [
    {"smiles": "C[C@@H](Sc1cc(-c2cnn(C3CCNCC3)c2)cnc1N)c1c(Cl)ccc(F)c1Cl", "values": [
      {"measurement": "IC50", "setting": "[1]", "value": "> 1", "unit": "µM"},
      {"measurement": "IC50", "setting": "SK-OV-3", "value": 12.7, "unit": "µM"},
      {"measurement": "IC50", "setting": "[2]", "value": "> 1", "unit": "µM"},
      {"measurement": "inhibition", "setting": "[3]", "value": "Active"},
      {"measurement": "inhibition", "setting": "[4]", "value": "Active"},
      {"measurement": "clearance", "setting": "[5]", "value": 53, "unit": "mL/min/kg"},
      {"measurement": "IC50", "setting": "[6]", "value": 0.71, "unit": "µM"},
      {"measurement": "inhibition", "setting": "[7]", "value": "Dose-dependent effect"},
      {"measurement": "IC50", "setting": "MKN-45", "value": 0.29, "unit": "µM"},
      {"measurement": "IC50", "setting": "[8]", "value": "> 1", "unit": "µM"},
      {"measurement": "inhibition", "setting": "[9]", "value": "Dose-dependent effect"},
      {"measurement": "IC50", "setting": "[10]", "value": "> 1", "unit": "µM"},
      {"measurement": "IC50", "setting": "[11]", "value": "> 1", "unit": "µM"},
      {"measurement": "IC50", "setting": "MCF7", "value": 11.6, "unit": "µM"},
      {"measurement": "Vd", "setting": "[12]", "value": 20, "unit": "L/kg"},
      {"measurement": "IC50", "setting": "Ephrin type-B receptor 2", "value": "> 1", "unit": "µM"},
      {"measurement": "inhibition", "setting": "[13]", "value": "Active"},
      {"measurement": "IC50", "setting": "[14]", "value": "> 1", "unit": "µM"},
      {"measurement": "inhibition", "setting": "[15]", "value": "Active"},
      {"measurement": "IC50", "setting": "Ephrin type-A receptor 2", "value": "> 1", "unit": "µM"},
      {"measurement": "IC50", "setting": "[16]", "value": "> 1", "unit": "µM"},
      {"measurement": "IC50", "setting": "MDA-MB-231", "value": 12.1, "unit": "µM"},
      {"measurement": "IC50", "setting": "BaF3", "value": 0.58, "unit": "µM"},
      {"measurement": "IC50", "setting": "[17]", "value": "> 1", "unit": "µM"},
      {"measurement": "inhibition", "setting": "[18]", "value": "Active"},
      {"measurement": "inhibition", "setting": "[19]", "value": "Active"},
      {"measurement": "IC50", "setting": "[20]", "value": "> 1", "unit": "µM"}
    ]}
  ]
}
